Key:
Format in all cases: functional
M21 [1] = assay: Antiproliferative activity against human M21 cells after 48 hrs; settings: M21, 48 h
Method in brief: (§1)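 NCI-style sulforhodamine B growth assay. Cells in high-glucose DMEM with 5% iron-supplemented bovine calf serum were preincubated 24 h at 37 °C, 5% CO2. Drugs in DMSO (final <0.5%) were added at 0.1–100 µM final for 48 h. Cells were fixed with cold TCA (10% final, 60 min, 4 °C), stained with 0.1% SRB, solubilized in 20 mM Tris, and read at 585 nm against a day-0 plate. GI50 was taken; at least two runs in triplicate.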

M21 [2] = assay: Cell cycle arrest in human M21 cells by accumulation at G2/M phase at 10 uM after 24 hrs by flow cytometry
Method in brief: (§2)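 Exponentially growing M21 cells were exposed to drug (DMSO vehicle, <0.5% v/v) for 24 h, then collected and fixed with ice-cold ethanol. 5×10^5 cells were stained in PBS with 50 µg/mL propidium iodide plus 40 U/mL RNase A for 30 min at room temperature. Phase distribution was measured by flow cytometry.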

M21 [3] = assay: Cell cycle arrest in human M21 cells by accumulation at S phase at 10 uM after 24 hrs by flow cytometry; method in brief: as §2
MCF7 = assay: Antiproliferative activity against human MCF7 cells after 48 hrs; settings: MCF7, 48 h; method in brief: as §1
M21 [4] = assay: Cell cycle arrest in human M21 cells by accumulation at G0/G1 phase at 10 uM after 24 hrs by flow cytometry; method in brief: as §2
M21 [5] = assay: Induction of apoptosis in human M21 cells at 10 uM
M21 [6] = assay: Induction of apoptosis in human M21 cells at 3 uM
M21 [7] = assay: Cell cycle arrest in human M21 cells by accumulation at S phase at 3 uM after 24 hrs by flow cytometry; method in brief: as §2
M21 [8] = assay: Cell cycle arrest in human M21 cells by accumulation at G0/G1 phase at 3 uM after 24 hrs by flow cytometry; method in brief: as §2
M21 [9] = assay: Cell cycle arrest in human M21 cells by accumulation at G2/M phase at 3 uM after 24 hrs by flow cytometry; method in brief: as §2
HT-29 = assay: Antiproliferative activity against human HT29 cells after 48 hrs; settings: HT-29, 48 h; method in brief: as §1
M21 [10] = assay: Cell cycle arrest in human M21 cells by accumulation at G0/G1 phase at 5 uM after 24 hrs by flow cytometry; method in brief: as §2
M21 [11] = assay: Cell cycle arrest in human M21 cells by accumulation at G2/M phase at 5 uM after 24 hrs by flow cytometry; method in brief: as §2
M21 [12] = assay: Induction of apoptosis in human M21 cells at 5 uM
M21 [13] = assay: Induction of apoptosis in human M21 cells at 15 uM
M21 [14] = assay: Cell cycle arrest in human M21 cells by accumulation at G2/M phase at 15 uM after 24 hrs by flow cytometry; method in brief: as §2
M21 [15] = assay: Cell cycle arrest in human M21 cells by accumulation at S phase at 5 uM after 24 hrs by flow cytometry; method in brief: as §2
M21 [16] = assay: Cell cycle arrest in human M21 cells by accumulation at S phase at 15 uM after 24 hrs by flow cytometry; method in brief: as §2
M21 [17] = assay: Cell cycle arrest in human M21 cells by accumulation at G0/G1 phase at 15 uM after 24 hrs by flow cytometry; method in brief: as §2
M21 [18] = assay: Cell cycle arrest in human M21 cells by accumulation at S phase at 21 uM after 24 hrs by flow cytometry; method in brief: as §2
M21 [19] = assay: Cell cycle arrest in human M21 cells by accumulation at G2/M phase at 21 uM after 24 hrs by flow cytometry; method in brief: as §2
M21 [20] = assay: Cell cycle arrest in human M21 cells by accumulation at G0/G1 phase at 175 uM after 24 hrs by flow cytometry; method in brief: as §2
M21 [21] = assay: Induction of apoptosis in human M21 cells at 7 uM
M21 [22] = assay: Cell cycle arrest in human M21 cells by accumulation at G0/G1 phase at 7 uM after 24 hrs by flow cytometry; method in brief: as §2
M21 [23] = assay: Cell cycle arrest in human M21 cells by accumulation at G0/G1 phase at 21 uM after 24 hrs by flow cytometry; method in brief: as §2
M21 [24] = assay: Cell cycle arrest in human M21 cells by accumulation at G2/M phase at 175 uM after 24 hrs by flow cytometry; method in brief: as §2
M21 [25] = assay: Induction of apoptosis in human M21 cells at 175 uM
M21 [26] = assay: Cell cycle arrest in human M21 cells by accumulation at G2/M phase at 7 uM after 24 hrs by flow cytometry; method in brief: as §2
M21 [27] = assay: Induction of apoptosis in human M21 cells at 21 uM
M21 [28] = assay: Cell cycle arrest in human M21 cells by accumulation at S phase at 175 uM after 24 hrs by flow cytometry; method in brief: as §2
M21 [29] = assay: Cell cycle arrest in human M21 cells by accumulation at S phase at 7 uM after 24 hrs by flow cytometry; method in brief: as §2
M21 [30] = assay: (§3) Cell cycle arrest in human M21 cells by accumulation at G0/G1 phase at 1.2 uM after 24 hrs by flow cytometry; method in brief: as §2
M21 [31] = assay: Cell cycle arrest in human M21 cells by accumulation at G2/M phase at 4 uM after 24 hrs by flow cytometry; method in brief: as §2
M21 [32] = assay: as §3; method in brief: as §2; remark: listed apart in the source
M21 [33] = assay: Induction of apoptosis in human M21 cells at 1.2 uM
M21 [34] = assay: Induction of apoptosis in human M21 cells at 4 uM
M21 [35] = assay: Cell cycle arrest in human M21 cells by accumulation at S phase at 4 uM after 24 hrs by flow cytometry; method in brief: as §2
M21 [36] = assay: Cell cycle arrest in human M21 cells by accumulation at G0/G1 phase at 4 uM after 24 hrs by flow cytometry; method in brief: as §2
M21 [37] = assay: Cell cycle arrest in human M21 cells by accumulation at S phase at 1.2 uM after 24 hrs by flow cytometry; method in brief: as §2

| Structure (SMILES) | GI50 (M21 [1]) | GI50 (MCF7) | GI50 (HT-29) | other results |
| --- | --- | --- | --- | --- |
| CCCCCc1cccc(NC(=O)NCCCl)c1 | 0.87 µM | 1.6 µM | 0.96 µM | Activity (M21 [2]): 49%; Activity (M21 [3]): 7%; Activity (M21 [4]): 6%; Activity (M21 [5]): 31%; Activity (M21 [6]): 18%; Activity (M21 [7]): 11%; Activity (M21 [8]): 14%; Activity (M21 [9]): 50% |
| COCCCCCc1cccc(NC(=O)NCCCl)c1 | 0.94 µM | 1.9 µM | 0.84 µM | Activity (M21 [2]): 52%; Activity (M21 [3]): 9%; Activity (M21 [4]): 7%; Activity (M21 [5]): 24%; Activity (M21 [6]): 14%; Activity (M21 [7]): 14%; Activity (M21 [8]): 29%; Activity (M21 [9]): 37% |
| NC(=O)CCCCCc1cccc(NC(=O)NCCCl)c1 | 8.9 µM | 21.8 µM | 5.7 µM |  |
| NC(=O)CCCCc1cccc(NC(=O)NCCCl)c1 | 5.7 µM | 11.2 µM | 3.6 µM |  |
| O=C(O)CCCCCc1cccc(NC(=O)NCCCl)c1 | 47.5 µM | > 100 µM | 35.9 µM |  |
| CCOC(=O)CCCCCc1cccc(NC(=O)NCCCl)c1 | 17.7 µM | 22.5 µM | 19.8 µM |  |
| CC(=O)c1cccc(NC(=O)NCCCl)c1 | > 100 µM | > 100 µM | > 100 µM |  |
| COC(=O)c1cccc(NC(=O)NCCCl)c1 | 86.2 µM | > 100 µM | 80.2 µM |  |
| CCOC(=O)c1cccc(NC(=O)NCCCl)c1 | 96.4 µM | > 100 µM | > 100 µM |  |
| CC(=O)CCCCc1cccc(NC(=O)NCCCl)c1 | 1.1 µM | 2 µM | 0.6 µM | Activity (M21 [10]): 44%; Activity (M21 [11]): 25%; Activity (M21 [12]): 11%; Activity (M21 [13]): 23%; Activity (M21 [14]): 53%; Activity (M21 [15]): 13%; Activity (M21 [16]): 10%; Activity (M21 [17]): 6% |
| COC(=O)CCCCc1cccc(NC(=O)NCCCl)c1 | 7.3 µM | 15.1 µM | 8.1 µM | Activity (M21 [18]): 34%; Activity (M21 [19]): 20%; Activity (M21 [20]): 18%; Activity (M21 [21]): 4%; Activity (M21 [22]): 46%; Activity (M21 [23]): 40%; Activity (M21 [24]): 62%; Activity (M21 [25]): 19%; Activity (M21 [26]): 14%; Activity (M21 [27]): 6%; Activity (M21 [28]): 1%; Activity (M21 [29]): 36% |
| O=C(O)Cc1cccc(NC(=O)NCCCl)c1 | > 100 µM | > 100 µM | > 100 µM |  |
| O=C(NCCCl)Nc1cccc(C(=O)O)c1 | 67.9 µM | 82.9 µM | 68.1 µM |  |
| CCOC(=O)CCCCc1cccc(NC(=O)NCCCl)c1 | 11 µM | 8.7 µM | 8.2 µM |  |
| CCOC(=O)Cc1cccc(NC(=O)NCCCl)c1 | > 100 µM | > 100 µM | > 100 µM |  |
| CC(=O)CCCCCc1cccc(NC(=O)NCCCl)c1 | 2.1 µM | 3.9 µM | 0.9 µM | Activity (M21 [10]): 10%; Activity (M21 [11]): 48%; Activity (M21 [12]): 21%; Activity (M21 [13]): 16%; Activity (M21 [14]): 53%; Activity (M21 [15]): 18%; Activity (M21 [16]): 18%; Activity (M21 [17]): 11% |
| NC(=O)c1cccc(NC(=O)NCCCl)c1 | > 100 µM | > 100 µM | > 100 µM |  |
| NC(=O)Cc1cccc(NC(=O)NCCCl)c1 | > 100 µM | > 100 µM | > 100 µM |  |
| COC(=O)CCCCCc1cccc(NC(=O)NCCCl)c1 | 7.1 µM | 10.2 µM | 7.2 µM | Activity (M21 [18]): 31%; Activity (M21 [19]): 15%; Activity (M21 [20]): 8%; Activity (M21 [21]): 4%; Activity (M21 [22]): 45%; Activity (M21 [23]): 49%; Activity (M21 [24]): 72%; Activity (M21 [25]): 19%; Activity (M21 [26]): 14%; Activity (M21 [27]): 5%; Activity (M21 [28]): 1%; Activity (M21 [29]): 37% |
| COC(=O)Cc1cccc(NC(=O)NCCCl)c1 | > 100 µM | > 100 µM | 82.7 µM |  |
| O=C(NCCCl)Nc1cccc(CCCCCO)c1 | 0.27 µM | 0.48 µM | 0.16 µM | Activity (M21 [30]): 50%; Activity (M21 [31]): 53%; Activity (M21 [32]): 50%; Activity (M21 [33]): 12%; Activity (M21 [34]): 27%; Activity (M21 [35]): 7%; Activity (M21 [36]): 6%; Activity (M21 [37]): 11% |
| O=C(O)CCCCc1cccc(NC(=O)NCCCl)c1 | > 100 µM | > 100 µM | > 100 µM |  |
